Reference: ChEMBL document CHEMBL1140214, “Antitumor activity of new substituted 3-(5-imidazo[2,1-b]thiazolylmethylene)-2-indolinones and 3-(5-imidazo[2,1-b]thiadiazolylmethylene)-2-indolinones: selectivity against colon tumor cells and effect on cell cycle-related events” (2008)
Activity calls are given as the source filed them. The rule behind the calls is not given here.

Columns and labels:
Melanoma cell = experiment: Antitumor activity against human Melanoma cells after 48 hrs by SRB assay; assay type: functional; conditions: for TGI: read-out: pTGI (converted); for CC50: read-out: pLC50 (the source's name) (converted)
In short: (§1)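 NCI 60-cell panel two-stage screen: a single-dose pass at 10^-5 M, then five-dose testing for active compounds. Compounds were dissolved in DMSO and tested at five 10-fold dilutions, the highest 10^-4 M (10^-3 M in some cases). Results are given as the negative log molar concentration at three end points: pGI50, pTGI (total growth inhibition) and pLC50. Means are panel-subtype averages.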

[1] = Antitumor activity against human ovarian cancer cells after 48 hrs by SRB assay; assay type: functional, Cancer cell lines; conditions: for TGI: read-out: pTGI (converted); in short: as §1
[2] = target: T1, Ornithine decarboxylase (Homo sapiens) (UniProt P11926); experiment: Inhibition of ornithine decarboxylase in human HT-29 cells assessed as release of radioactive CO2 from [14C-carboxyl] ornithine; assay type: cell-based
T1 sequence (whole entry): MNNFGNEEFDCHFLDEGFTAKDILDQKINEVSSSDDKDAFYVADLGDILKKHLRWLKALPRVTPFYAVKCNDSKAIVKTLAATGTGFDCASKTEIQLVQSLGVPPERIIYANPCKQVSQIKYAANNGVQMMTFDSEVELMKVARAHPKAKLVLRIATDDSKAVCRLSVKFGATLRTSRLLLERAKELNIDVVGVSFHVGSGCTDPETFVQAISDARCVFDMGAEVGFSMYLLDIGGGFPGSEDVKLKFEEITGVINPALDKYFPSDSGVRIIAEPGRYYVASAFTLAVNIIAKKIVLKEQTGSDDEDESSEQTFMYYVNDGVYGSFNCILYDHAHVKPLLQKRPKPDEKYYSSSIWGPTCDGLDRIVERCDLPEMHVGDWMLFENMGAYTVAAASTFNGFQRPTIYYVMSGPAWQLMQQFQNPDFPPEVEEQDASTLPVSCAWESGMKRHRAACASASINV
In short: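 Extracts were taken from HT-29 cells after 24 h exposure to the indicated concentrations of test compound or vincristine. ODC activity was read as 14CO2 released from [14C-carboxyl]ornithine. Mean ± SEM, n=3.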

[3] = Antitumor activity against human renal cancer cells after 48 hrs by SRB assay; assay type: functional, Cancer cell lines; conditions: for GI50 / TGI / LC50 (concentration killing 50% of cells): Homo sapiens, Cancer cell lines, 48 h; for TGI: read-out: pTGI (converted); in short: as §1
HT-29 [4] = experiment: Cell cycle arrest in human HT-29 cells assessed as accumulation at G2/M phase after 24 hrs by flow cytometry; assay type: functional, cell-based
In short: (§2)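 HT-29 cells were grown in RPMI 1640 with 10% FBS and 2 mM L-glutamine at 37 °C, 5% CO2, and treated 24 h after plating at 2 × 10^4 cells/cm^2. Exposure was 24 h at 0.5–2 µM test compound or 30 nM vincristine, with DMSO controls. Cells were stained with propidium iodide, RNase and NP-40 for 30 min in the dark, then DNA content was read by flow cytometry. Mean ± SEM, n=3.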

Leukemia cell = experiment: Antitumor activity against human Leukemia cells after 48 hrs by SRB assay; assay type: functional; conditions: for GI50 / TGI: Homo sapiens, Leukemia cell, 48 h; for TGI: read-out: pTGI (converted); in short: as §1
HT-29 [5] = experiment: Inhibition of cell proliferation in human HT-29 cells at 2 uM; assay type: functional, cell-based
In short: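 HT-29 cells in RPMI 1640 with 10% FBS were exposed to compound in fresh medium 24 h after plating, with DMSO controls. Cells were counted daily and viability was checked by Trypan blue exclusion.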

[6] = Antitumor activity against human CNS cancer cells after 48 hrs by SRB assay; assay type: functional, Cancer cell lines; conditions: for TGI: read-out: pTGI (converted); in short: as §1
HT-29 [7] = experiment: Increase in cellular tubulin condensation in human HT-29 cells at 1 uM after 24 hrs using DAPI staining by immunofluorescence technique; assay type: functional, cell-based
In short: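 HT-29 cells on glass coverslips at 1 × 10^4 cells/cm^2 were treated 24 h at 1 µM, or with 30 nM vincristine. After fixation they were stained overnight at 4 °C with anti-α-tubulin mouse monoclonal, then 1 h at room temperature with FITC anti-mouse IgG, and counterstained with DAPI. Imaging was by laser scanning confocal microscopy.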

[8] = Antitumor activity against human prostate cancer cells after 48 hrs by SRB assay; assay type: functional, Cancer cell lines; conditions: for GI50 / TGI: Homo sapiens, Cancer cell lines, 48 h; for TGI: read-out: pTGI (converted); in short: as §1
[9] = Antitumor activity against human Breast cancer cells after 48 hrs by SRB assay; assay type: functional, Cancer cell lines; conditions: for TGI: read-out: pTGI (converted); in short: as §1
[10] = Antitumor activity against human Colon cancer cells after 48 hrs by SRB assay; assay type: functional, Cancer cell lines; conditions: for TGI: read-out: pTGI (converted); in short: as §1
NSCLC = experiment: Antitumor activity against human NSCLC cells after 48 hrs by SRB assay; assay type: functional; conditions: for TGI: read-out: pTGI (converted); in short: as §1
HT-29 [11] = experiment: Induction of apoptosis in human HT-29 cells assessed as caspase activity after 48 hrs by fluorimetric assay; assay type: functional, cell-based
In short: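 DEVDase (caspase) activity was measured fluorometrically in extracts of HT-29 cells treated for 24 or 48 h at the indicated concentrations.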

HT-29 [12] = experiment: Cell cycle arrest in human HT-29 cells assessed as accumulation at G2/M phase at 2 uM after 24 hrs by flow cytometry; assay type: functional; in short: as §2
HT-29 [13] = experiment: Cell cycle arrest in human HT-29 cells assessed as accumulation at G2/M phase at 30 nM after 24 hrs by flow cytometry; assay type: functional, cell-based; in short: as §2
[14] = Homo sapiens, Melanoma cell, 48 h, read-out: pGI50 (converted)
[15] = Homo sapiens, Melanoma cell, 48 h
[16] = Homo sapiens, Cancer cell lines, 48 h
[17] = Homo sapiens, Cancer cell lines, 48 h, read-out: pGI50 (converted)

Row | SMILES | GI50 (Melanoma cell) [µM] | GI50 (Melanoma cell; [14]) [µM] | GI50 (Leukemia cell) [µM] | TGI (Melanoma cell; [15]) [µM] | GI [1] [µM] | GI50 [1, 16] [µM] | GI [3] [µM] | GI50 [3] [µM] | TGI [3] [µM] | GI (Leukemia cell) [µM] | GI50 [6] [µM] | GI50 [6, 17] [µM] | GI [8] [µM] | GI50 [8] [µM] | GI [9] [µM] | GI50 [9, 16] [µM] | GI [10] [µM] | GI50 [10, 16] [µM] | GI (NSCLC) [µM] | GI50 (NSCLC; Homo sapiens, NSCLC, 48 h) [µM] | other results
1 | Cc1nn2c(/C=C3/C(=O)Nc4ccccc43)c(-c3ccc(Cl)cc3)nc2s1 | 19.95 | 20 | 17.8 | 35.5 | 25.7 | 25.7 | 17.78 | 17.8 | 33.1 | 17.78 | 3.24 | 3.24 | 12.3 | 12.3 | 16.98 | 17 | 18.62 | 18.6 | 19.05 | 19.1 | CC50 (Melanoma cell; [15]): 47.9 µM; LC50 (concentration killing 50% of cells) [3]: 46.8 µM; LC50 [6, 16]: 38.9 µM; TGI [6, 16]: 16.6 µM; TGI [8]: 32.4 µM; TGI [9, 16]: 42.7 µM; TGI [10, 16]: 44.7 µM; TGI (NSCLC; Homo sapiens, NSCLC, 48 h): 45.7 µM
2 | Cc1ccc(-c2nc3sc(C)cn3c2/C=C2/C(=O)Nc3ccc(Cl)cc32)cc1 | 14.79 | 14.8 | 22.9 | 31.6 | 14.45 | 14.5 | 12.59 | 12.6 | 32.4 | 22.91 | 6.61 | 6.61 | 22.39 | 22.4 | 12.59 | 12.6 | 18.62 | 18.6 | 13.49 | 13.5 | CC50 (Melanoma cell; [15]): 66.1 µM; LC50 (concentration killing 50% of cells) [1, 16]: 74.1 µM; TGI [1, 16]: 34.7 µM; LC50 (concentration killing 50% of cells) [3]: 64.6 µM; TGI (Leukemia cell): 72.4 µM; LC50 [6, 16]: 55 µM; TGI [6, 16]: 20.4 µM; TGI [8]: 55 µM; LC50 [9, 16]: 75.9 µM; TGI [9, 16]: 38.9 µM; LC50 (50% lethal concentration) [10, 16]: 79.4 µM; TGI [10, 16]: 43.7 µM; LC50 (NSCLC; Homo sapiens, NSCLC, 48 h): 69.2 µM; TGI (NSCLC; Homo sapiens, NSCLC, 48 h): 37.2 µM
3 | CC[C@]1(O)C[C@H]2CN(CCc3c([nH]c4ccccc34)[C@@](C(=O)OC)(c3cc4c(cc3OC)N(C=O)[C@H]3[C@@](O)(C(=O)OC)[C@H](OC(C)=O)[C@]5(CC)C=CCN6CC[C@]43[C@@H]65)C2)C1.O=S(=O)(O)O [VINCRISTINE SULFATE] | – | 0.158 | 0.1 | 7.94 | 0.32 | 0.316 | 0.32 | 0.316 | 20 | 0.1 | – | 0.126 | 0.13 | 0.126 | 0.32 | 0.316 | 0.1 | 0.1 | 0.25 | 0.251 | CC50 (Melanoma cell; [15]): 251 µM; Activity (HT-29 [13]): Active; TGI [1, 16]: 20 µM; Activity [2]: Active; TGI (Leukemia cell): 15.8 µM; TGI [6, 16]: 6.31 µM; TGI [8]: 6.31 µM; TGI [9, 16]: 7.94 µM; TGI [10, 16]: 3.98 µM; TGI (NSCLC; Homo sapiens, NSCLC, 48 h): 15.8 µM
4 | Cc1cn2c(/C=C3/C(=O)N(C)c4ccccc43)c(C)nc2s1 | 13.18 | 13.2 | 5.01 | 72.4 | 15.49 | 15.5 | 22.39 | 22.4 | 97.7 | 5.01 | 8.71 | 8.71 | 21.38 | 21.4 | 5.5 | 5.5 | 4.57 | 4.57 | 17.78 | 17.8 | TGI [1, 16]: 74.1 µM; TGI (Leukemia cell): 20.9 µM; TGI [6, 16]: 51.3 µM; TGI [9, 16]: 55 µM; TGI [10, 16]: 69.2 µM; TGI (NSCLC; Homo sapiens, NSCLC, 48 h): 75.9 µM

Further lines, with some results ahead:

Row | GI50 (Melanoma cell) [µM] | GI50 (Melanoma cell; [14]) [µM] | GI50 (Leukemia cell) [µM] | SMILES | TGI (Melanoma cell; [15]) [µM] | GI [1] [µM] | GI50 [1, 16] [µM] | GI [3] [µM] | GI50 [3] [µM] | TGI [3] [µM] | GI (Leukemia cell) [µM] | GI50 [6] [µM] | GI50 [6, 17] [µM] | GI [8] [µM] | GI50 [8] [µM] | GI [9] [µM] | GI50 [9, 16] [µM] | GI [10] [µM] | GI50 [10, 16] [µM] | GI (NSCLC) [µM] | GI50 (NSCLC; Homo sapiens, NSCLC, 48 h) [µM] | other results
5 | 6.31 | 6.31 | 1.15 | COc1ccc2c(c1)/C(=C\c1c(C)nc3sc(C)nn13)C(=O)N2 | 69.2 | 5.01 | 5.01 | 6.17 | 6.17 | 91.2 | 1.15 | 2.51 | 2.51 | 3.89 | 3.89 | 2.63 | 2.63 | 0.69 | 0.692 | 5.37 | 5.37 | TGI [1, 16]: 72.4 µM; Activity [2]: Dose-dependent effect; Activity (HT-29 [4]): Dose-dependent effect; TGI (Leukemia cell): 38 µM; Activity (HT-29 [5]): Active; TGI [6, 16]: 38 µM; Activity (HT-29 [7]): Active; TGI [9, 16]: 75.9 µM; TGI [10, 16]: 41.7 µM; TGI (NSCLC; Homo sapiens, NSCLC, 48 h): 56.2 µM; Activity (HT-29 [11]): Active; Activity (HT-29 [12]): 58%
6 | 45.71 | 45.7 | 16.2 | Cc1nn2c(/C=C3/C(=O)Nc4ccccc43)c(C)nc2s1 | – | 50.12 | 50.1 | 61.66 | 61.7 | – | 16.22 | 48.98 | 49 | 47.86 | 47.9 | 22.91 | 22.9 | 9.33 | 9.33 | 38.9 | 38.9 | –
7 | 6.31 | 6.31 | 4.57 | Cc1cn2c(/C=C3/C(=O)Nc4ccc(F)cc43)c(C)nc2s1 | 35.5 | 7.24 | 7.24 | 11.48 | 11.5 | 40.7 | 4.57 | 6.03 | 6.03 | 9.55 | 9.55 | 4.47 | 4.47 | 2.4 | 2.4 | 8.13 | 8.13 | TGI [1, 16]: 44.7 µM; TGI (Leukemia cell): 23.4 µM; TGI [6, 16]: 33.1 µM; TGI [8]: 40.7 µM; TGI [9, 16]: 23.4 µM; TGI [10, 16]: 40.7 µM; TGI (NSCLC; Homo sapiens, NSCLC, 48 h): 42.7 µM
